Our source for the Activity and Ratio values is ChEMBL document CHEMBL3232881, “New orally active amino- and hydroxy-functionalized 11-azaartemisinins and their derivatives with high order of antimalarial activity against multidrug-resistant Plasmodium yoelii in Swiss mice” (2014).

What all share (type): functional
Assay [1] deals with Plasmodium yoelii. Kind of assay: Antimalarial activity against chloroquine, mefloquine and halofantrine-resistant Plasmodium yoelii infected in Swiss mouse assessed as mouse survival at 24 mg/kg, po for 4 days measured on day 28 relative to control. Put shortly: (§1)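 P. yoelii nigeriensis (chloroquine-, mefloquine-, halofantrine-resistant) given ip as 1 × 10⁶ parasitized RBCs on day 0 to Swiss mice of either sex, five per dose. Compound in groundnut oil, 0.1 mL, given orally once daily days 0–3. Blood smears checked through day 28. Mice surviving beyond day 28 counted as protected, reported as % of five. β-Arteether as positive control.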

The subject of assay [2] is Plasmodium yoelii. The assay is described as follows: Antimalarial activity against chloroquine, mefloquine and halofantrine-resistant Plasmodium yoelii infected in Swiss mouse assessed as suppression of parasitemia at 24 mg/kg, po for 4 days by microscopic analysis relative to control. Put shortly:
(§2)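 Swiss mice of either sex infected ip on day 0 with 1 × 10⁶ parasitized RBCs of multidrug-resistant P. yoelii nigeriensis, five per dose. Oral dosing in groundnut oil (0.1 mL) once daily days 0–3. Parasitemia read by microscopy on day 4. % suppression = [(C − T)/C] × 100 against untreated controls; 100% means no parasites in 50 oil-immersion fields.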

In assay [3] the test system is Plasmodium yoelii. The assay is described as follows: Antimalarial activity against chloroquine, mefloquine and halofantrine-resistant Plasmodium yoelii infected in Swiss mouse assessed as mouse survival at 12 mg/kg, po for 4 days measured on day 28 relative to control. Put shortly:
as §1

In assay [4] the test system is Plasmodium yoelii. The assay is described as follows: Antimalarial activity against chloroquine, mefloquine and halofantrine-resistant Plasmodium yoelii infected in Swiss mouse assessed as suppression of parasitemia at 12 mg/kg, po for 4 days by microscopic analysis relative to control. A digest of the protocol: as §2
Assay [5] relates to Plasmodium yoelii. Kind of assay: Antimalarial activity against chloroquine, mefloquine and halofantrine-resistant Plasmodium yoelii infected in Swiss mouse assessed as mouse survival at 6 mg/kg, po for 4 days measured on day 28 relative to control. Put shortly:
as §1

Assay [6] has as its system Plasmodium yoelii. The assay is described as follows: Ratio of compound to beta-arteether for antimalarial activity against chloroquine, mefloquine and halofantrine-resistant Plasmodium yoelii infected in Swiss mouse assessed as mouse survival.
Assay [7] relates to Plasmodium yoelii. Kind of assay: Antimalarial activity against chloroquine, mefloquine and halofantrine-resistant Plasmodium yoelii infected in Swiss mouse assessed as suppression of parasitemia at 6 mg/kg, po for 4 days by microscopic analysis relative to control. Put shortly:
as §2

Assay [8] deals with Plasmodium yoelii. Kind of assay: Antimalarial activity against chloroquine, mefloquine and halofantrine-resistant Plasmodium yoelii infected in Swiss mouse assessed as mouse survival at 48 mg/kg, po for 4 days measured on day 28 relative to control. A digest of the protocol:
as §1

The subject of assay [9] is Plasmodium yoelii. Kind of assay: Antimalarial activity against chloroquine, mefloquine and halofantrine-resistant Plasmodium yoelii infected in Swiss mouse assessed as suppression of parasitemia at 48 mg/kg, po for 4 days by microscopic analysis relative to control. Put shortly:
as §2

Turning to `C[C@@H]1CC[C@H]2[C@@H](C)C(=O)N(N)[C@@H]3O[C@@]4(C)CC[C@@H]1[C@@]23OO4`, the Activity in the assay with Plasmodium yoelii [1] turned out to be 40%; in the assay on Plasmodium yoelii [2], 100%.
Taken in the same sequence, the figures for `C[C@@H]1CC[C@H]2[C@@H](C)C(=O)N(O)[C@@H]3O[C@@]4(C)CC[C@@H]1[C@@]23OO4` were 0% and 54%.
Turning to `C[C@@H]1CC[C@H]2[C@@H](C)C(=O)N(NC(=O)c3ccccc3)[C@@H]3O[C@@]4(C)CC[C@@H]1[C@@]23OO4`, the Activity was found to be 100% in the assay on Plasmodium yoelii [1], 100% in the assay on Plasmodium yoelii [2], 0% in the assay on Plasmodium yoelii [3] and 62% in the assay with Plasmodium yoelii [4].
With `C[C@@H]1CC[C@H]2[C@@H](C)C(=O)N(NC(=O)c3ccc(Br)cc3)[C@@H]3O[C@@]4(C)CC[C@@H]1[C@@]23OO4`, the Activity in the assay with Plasmodium yoelii [1] is 100%; in the assay with Plasmodium yoelii [2], 100%; in the assay on Plasmodium yoelii [3], 0%; in the assay with Plasmodium yoelii [4], 100%.
Consider `C[C@@H]1CC[C@H]2[C@@H](C)C(=O)N(NC(=O)c3ccc(C(F)(F)F)cc3)[C@@H]3O[C@@]4(C)CC[C@@H]1[C@@]23OO4`, for which the Activity in the assay with Plasmodium yoelii [1] is given as 100%; in the assay on Plasmodium yoelii [2], 100%; in the assay on Plasmodium yoelii [3], 20%; in the assay on Plasmodium yoelii [4], 100%.
Turning to `C[C@@H]1CC[C@H]2[C@@H](C)C(=O)N(NC(=O)C34CC5CC(CC(C5)C3)C4)[C@@H]3O[C@@]4(C)CC[C@@H]1[C@@]23OO4`, the Activity is on record as 60% with Plasmodium yoelii [1] and 100% in the assay on Plasmodium yoelii [2].
Turning to `C[C@@H]1CC[C@H]2[C@@H](C)C(=O)N(NC(=O)C3c4ccccc4-c4ccccc43)[C@@H]3O[C@@]4(C)CC[C@@H]1[C@@]23OO4`, the results for the Activity with Plasmodium yoelii [1] and in the assay with Plasmodium yoelii [2] were 60% and 100%, respectively.
With `C[C@@H]1CC[C@H]2[C@@H](C)C(=O)N(NC(=O)c3ccc(-c4ccccc4)cc3)[C@@H]3O[C@@]4(C)CC[C@@H]1[C@@]23OO4`, the Activity with Plasmodium yoelii [5] turned out to be 0%; in the assay on Plasmodium yoelii [1], 100%; in the assay with Plasmodium yoelii [2] it was 100%; with Plasmodium yoelii [3], 100%; in the assay on Plasmodium yoelii [7] it was 94%; with Plasmodium yoelii [4], 100%. For the same molecule, the Ratio with Plasmodium yoelii [6] is 4.
For `C[C@@H]1CC[C@H]2[C@@H](C)C(=O)N(NC(=O)CC34CC5CC(CC(C5)C3)C4)[C@@H]3O[C@@]4(C)CC[C@@H]1[C@@]23OO4`, the Activity with Plasmodium yoelii [1] worked out at 60%; with Plasmodium yoelii [2], 100%.
As for `C[C@@H]1CC[C@H]2[C@@H](C)C(=O)N(/N=C/c3ccccc3)[C@@H]3O[C@@]4(C)CC[C@@H]1[C@@]23OO4`, the Activity with Plasmodium yoelii [1] is 40%; in the assay with Plasmodium yoelii [2] it was 100%.
With `Cc1ccc(/C=N/N2C(=O)[C@H](C)[C@@H]3CC[C@@H](C)[C@@H]4CC[C@@]5(C)OO[C@]43[C@H]2O5)cc1`, the Activity with Plasmodium yoelii [5] is given as 0%; in the assay with Plasmodium yoelii [1], 100%; in the assay on Plasmodium yoelii [2] it was 100%; with Plasmodium yoelii [3], 100%; with Plasmodium yoelii [7], 66%; in the assay on Plasmodium yoelii [4], 100%. For the same molecule, the Ratio with Plasmodium yoelii [6] came to 4.
In the case of `C[C@@H]1CC[C@H]2[C@@H](C)C(=O)N(/N=C/c3ccc(Cl)cc3)[C@@H]3O[C@@]4(C)CC[C@@H]1[C@@]23OO4`, the Activity with Plasmodium yoelii [1] is given as 20%; in the assay with Plasmodium yoelii [2] it was 100%.
`C[C@@H]1CC[C@H]2[C@@H](C)C(=O)N(/N=C/c3ccc(F)cc3)[C@@H]3O[C@@]4(C)CC[C@@H]1[C@@]23OO4`: the figures for the Activity in the assay on Plasmodium yoelii [1] and in the assay on Plasmodium yoelii [2] were 40% and 100%, respectively.
With `C[C@@H]1CC[C@H]2[C@@H](C)C(=O)N(/N=C/c3ccc(C(F)(F)F)cc3)[C@@H]3O[C@@]4(C)CC[C@@H]1[C@@]23OO4`, the Activity in the assay on Plasmodium yoelii [5] is reported as 0%; in the assay on Plasmodium yoelii [1], 100%; in the assay on Plasmodium yoelii [2], 100%; with Plasmodium yoelii [3] it was 100%; with Plasmodium yoelii [7] it was 99%; with Plasmodium yoelii [4] it was 100%. Also, the Ratio in the assay with Plasmodium yoelii [6] is 4.
With `C[C@@H]1CC[C@H]2[C@@H](C)C(=O)N(/N=C/c3ccc(-c4ccccc4)cc3)[C@@H]3O[C@@]4(C)CC[C@@H]1[C@@]23OO4`, the Activity was 80% in the assay with Plasmodium yoelii [5]; 100% in the assay with Plasmodium yoelii [1]; 100% with Plasmodium yoelii [2]; 100% in the assay on Plasmodium yoelii [3]; 100% in the assay on Plasmodium yoelii [7]; 100% in the assay on Plasmodium yoelii [4]. Further, in the assay with Plasmodium yoelii [6], the Ratio amounted to 4.
Turning to `C[C@@H]1CC[C@H]2[C@@H](C)C(=O)N(/N=C/c3ccc4c(c3)Cc3ccccc3-4)[C@@H]3O[C@@]4(C)CC[C@@H]1[C@@]23OO4`, the Activity is recorded as 0% in the assay on Plasmodium yoelii [5]; 100% in the assay with Plasmodium yoelii [1]; 100% in the assay on Plasmodium yoelii [2]; 100% in the assay with Plasmodium yoelii [3]; 66% with Plasmodium yoelii [7]; 100% with Plasmodium yoelii [4]. For the same molecule, in the assay on Plasmodium yoelii [6], the Ratio is listed as 4.
`C[C@@H]1CC[C@H]2[C@@H](C)C(=O)N(NCc3ccccc3)[C@@H]3O[C@@]4(C)CC[C@@H]1[C@@]23OO4`: the Activity was 100% in the assay on Plasmodium yoelii [1], 100% in the assay with Plasmodium yoelii [2], 0% with Plasmodium yoelii [3] and 100% with Plasmodium yoelii [4].
As to `Cc1ccc(CNN2C(=O)[C@H](C)[C@@H]3CC[C@@H](C)[C@@H]4CC[C@@]5(C)OO[C@]43[C@H]2O5)cc1`, the Activity in the assay with Plasmodium yoelii [1] is given as 60%; in the assay with Plasmodium yoelii [2], 100%; with Plasmodium yoelii [3] it was 0%; with Plasmodium yoelii [4], 74%.
Turning to `C[C@@H]1CC[C@H]2[C@@H](C)C(=O)N(NCc3ccc(Cl)cc3)[C@@H]3O[C@@]4(C)CC[C@@H]1[C@@]23OO4`, the Activity in the assay on Plasmodium yoelii [1] was 100%; in the assay on Plasmodium yoelii [2], 100%; with Plasmodium yoelii [3] it was 80%; in the assay with Plasmodium yoelii [4] it was 100%.
Consider `C[C@@H]1CC[C@H]2[C@@H](C)C(=O)N(NCc3ccc(F)cc3)[C@@H]3O[C@@]4(C)CC[C@@H]1[C@@]23OO4`, for which the Activity with Plasmodium yoelii [1] was 100%; in the assay with Plasmodium yoelii [2] it was 100%; in the assay with Plasmodium yoelii [3], 20%; in the assay on Plasmodium yoelii [4], 100%.
For `C[C@@H]1CC[C@H]2[C@@H](C)C(=O)N(NCc3ccc(C(F)(F)F)cc3)[C@@H]3O[C@@]4(C)CC[C@@H]1[C@@]23OO4`, the Activity with Plasmodium yoelii [1] is 100%; with Plasmodium yoelii [2], 100%; in the assay on Plasmodium yoelii [3], 20%; in the assay with Plasmodium yoelii [4] it was 100%.
Regarding `C[C@@H]1CC[C@H]2[C@@H](C)C(=O)N(NCc3ccc(-c4ccccc4)cc3)[C@@H]3O[C@@]4(C)CC[C@@H]1[C@@]23OO4`, the Activity in the assay on Plasmodium yoelii [5] is 20%; with Plasmodium yoelii [1] it was 100%; with Plasmodium yoelii [2], 100%; in the assay with Plasmodium yoelii [3], 100%; with Plasmodium yoelii [7], 100%; with Plasmodium yoelii [4], 100%. The Ratio in the assay on Plasmodium yoelii [6] amounted to 4.
As for `C[C@@H]1CC[C@H]2[C@@H](C)C(=O)N(NCc3ccc4c(c3)Cc3ccccc3-4)[C@@H]3O[C@@]4(C)CC[C@@H]1[C@@]23OO4`, the Activity with Plasmodium yoelii [1] is 100%; with Plasmodium yoelii [2] it was 100%; in the assay with Plasmodium yoelii [3], 40%; with Plasmodium yoelii [4] it was 100%.
In the case of `C[C@@H]1CC[C@H]2[C@@H](C)C(=O)N(OCc3ccccc3)[C@@H]3O[C@@]4(C)CC[C@@H]1[C@@]23OO4`, the Activity with Plasmodium yoelii [1] stood at 100%; with Plasmodium yoelii [2], 100%; with Plasmodium yoelii [3], 80%; in the assay with Plasmodium yoelii [4], 100%.
Regarding `C[C@@H]1CC[C@H]2[C@@H](C)C(=O)N(OCc3ccccc3F)[C@@H]3O[C@@]4(C)CC[C@@H]1[C@@]23OO4`, the Activity is 100% in the assay with Plasmodium yoelii [1], 100% in the assay with Plasmodium yoelii [2], 0% with Plasmodium yoelii [3] and 89% in the assay with Plasmodium yoelii [4].
Turning to `C[C@@H]1CC[C@H]2[C@@H](C)C(=O)N(OCc3ccc(-c4ccccc4)cc3)[C@@H]3O[C@@]4(C)CC[C@@H]1[C@@]23OO4`, the Activity amounted to 100% in the assay on Plasmodium yoelii [1], 100% in the assay with Plasmodium yoelii [2], 60% in the assay on Plasmodium yoelii [3] and 100% with Plasmodium yoelii [4].
Consider `CCO[C@H]1O[C@@H]2O[C@@]3(C)CC[C@H]4[C@H](C)CC[C@@H]([C@H]1C)[C@@]24OO3` [ARTEMOTIL], for which the Activity in the assay with Plasmodium yoelii [8] came out at 100%; in the assay on Plasmodium yoelii [9], 100%; in the assay on Plasmodium yoelii [1] it was 20%; with Plasmodium yoelii [2] it was 100%.
